Compound activity as filed in PubChem BioAssay.
Rows were chosen to be rich in hits. Some 2.3% of all compounds tested hit in one or more screens of this group.
TPT1 inhibitor: inhibitors of Candida albicans tRNA 2'-phosphotransferase TPT1 | inhibition, % at 5 µM | AID 1962 | recombinant caTPT1, FP RNA substrate dephosphorylation | actives 0.81% (n = 300,000);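 active means inhibition above the mean of all tested compounds plus 3 SD, set per screening campaign, cut at about 24% in these data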;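 further: plate controls were DMSO alone for no effect and ferristatin control at 100 nM for full effect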
CSN inh: inhibitors of human CSN-mediated cullin deneddylation. Q92905. Purified CSN, SCF-Nedd8-OG deneddylation, fluorescence polarization. inhibition, % at 12.5 µM. actives 0.38% (n = 360,000). AID 651999;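 active means pattern-corrected inhibition above about 35%, with an unprinted fluorescence ratio check between 0.5 and 1.5, limit read from the data, passing the limit was not always enough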;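 further: 0% = enzyme with substrate and 100% = substrate without enzyme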
Target sequence (Q92905 whole entry, looked up, one chain of several): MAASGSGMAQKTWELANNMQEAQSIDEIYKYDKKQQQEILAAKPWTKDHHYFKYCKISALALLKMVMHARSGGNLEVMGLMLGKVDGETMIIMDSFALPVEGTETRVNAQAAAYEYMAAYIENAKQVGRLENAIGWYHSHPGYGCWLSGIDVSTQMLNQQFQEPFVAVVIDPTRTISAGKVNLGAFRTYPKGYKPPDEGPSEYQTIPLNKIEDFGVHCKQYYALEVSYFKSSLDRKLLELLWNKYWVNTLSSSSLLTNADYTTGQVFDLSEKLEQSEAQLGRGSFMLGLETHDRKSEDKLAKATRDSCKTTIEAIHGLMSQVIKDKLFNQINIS
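Assay system: purified human Csn5 enzyme expressed in HEK293T cells; Input: 0.24 nM Csn5 enzyme, final concentration; Reagent: 10 nM SCFSkp2-Nedd8OG; Compound dosing: 12.5 µM single point; Times: reaction 90 min, room temperature; Technique: fluorescence polarization readout.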
Myeloid diff 2: myeloid differentiation induction; ER-HoxA9 myeloid progenitors, lysozyme-GFP differentiation, flow cytometry; calls only at 10 µM; actives 1% (n = 360,000);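 active means normalized GFP-positive differentiation at or above the plate's own cutoff, the solvent-only control mean plus 3 SD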;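 further: cells exposed to compound for four days before flow analysis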
Rpn11 inh: Rpn11 (human) deubiquitinase inhibition; O00487; actives 0.59% (n = 360,000); human 26S proteasome, Ub4-pepOG fluorescence polarization; 20S core pre-blocked with epoxomicin; inhibition, % at 20 µM;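 active means inhibition at 20 µM, scaled to each plate's controls, above about 33%, limit read from the data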
Target sequence (O00487 whole entry, looked up): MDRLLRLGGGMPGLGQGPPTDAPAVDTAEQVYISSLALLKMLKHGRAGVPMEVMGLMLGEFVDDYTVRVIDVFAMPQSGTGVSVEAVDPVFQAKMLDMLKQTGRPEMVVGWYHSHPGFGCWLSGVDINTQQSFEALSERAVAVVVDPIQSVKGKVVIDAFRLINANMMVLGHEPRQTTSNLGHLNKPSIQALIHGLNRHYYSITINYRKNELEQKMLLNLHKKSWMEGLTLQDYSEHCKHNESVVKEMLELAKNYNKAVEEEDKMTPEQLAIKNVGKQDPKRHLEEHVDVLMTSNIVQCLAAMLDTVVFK
HNF4A DNA FP: change in binding of human HNF4 alpha to DNA; P41235; HNF4a-FITC DNA binding, fluorescence polarization, 1 h; activity change, % at 10 µM; actives 0.3% (n = 360,000); AID 1224865; in the data active means activity change above about 30%, passing the limit was not always enough
caTPT1 confirm: confirmation of Candida albicans TPT1 inhibitors; shares compounds with TPT1 inhibitor; recombinant caTPT1, fluorescence polarization, RNase T1 coupled; inhibition, % at 5 µM; actives 74% (n = 2,400); AID 2149;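 active means inhibition above the primary screen limit, the mean inhibition of all tested compounds plus 3 SD, cut at about 25% in these data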
RNase T1 counter: counter-screen for TPT1 inhibitors: inhibitors of Aspergillus oryzae RNase T1; shares compounds with TPT1 inhibitor; RNase T1 cleavage, fluorescence polarization, 1536-well; inhibition, % at 5 µM; actives 83% (n = 2,400);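 active means inhibition above the solvent-only control well mean plus 3 SD, limit set per screening run, cut at about 23% in these data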;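 further: plate controls were DMSO wells with enzyme for no effect and wells without RNase T1 for full effect; inhibitors block cleavage so intact labeled substrate keeps polarization high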
* marks the source's active call; other numbers are inactive results.

How did COc1ccc(NC(=O)/C(C#N)=C\c2ccc(Br)o2)cc1 do in these assays?
TPT1 inhibitor: 5; CSN inh: 23; Myeloid diff 2: inactive; Rpn11 inh: -10; HNF4A DNA FP: -8

What do the screens show for `CC(C)C(=O)N1CCN(c2ccccc2NC(=O)c2ccc3c(c2)OCCO3)CC1`?
CSN inh: 0; Myeloid diff 2: inactive; Rpn11 inh: 9; HNF4A DNA FP: 4

What do the screens show for `CCOc1cc2c(cc1/C=C/c1noc(C)c1[N+](=O)[O-])OC(C)C2` (stereo unspecified)?
TPT1 inhibitor: 75*; CSN inh: 47*; HNF4A DNA FP: 106; caTPT1 confirm: 73*; RNase T1 counter: 83*

How did O=c1/c(=C/c2ccc(O)cc2)sc2nc3cc(Br)cnc3n12 do in these assays?
TPT1 inhibitor: 3

Results for Cc1cccc(/N=C/c2nc(-c3ccccc3Br)oc2O)n1 ?
TPT1 inhibitor: 3; CSN inh: 1; Myeloid diff 2: inactive; Rpn11 inh: -6; HNF4A DNA FP: -1

What do the screens show for `CCOc1nc2cnccc2n(CC(=O)Nc2cccc(C)c2C)c1=O`?
TPT1 inhibitor: 0; CSN inh: -4; Myeloid diff 2: inactive; Rpn11 inh: 0; HNF4A DNA FP: 3

What do the screens show for `C[C@@H]1CN([C@H](C)CO)S(=O)(=O)c2ccc(-c3ccc(C#N)cc3)cc2O[C@H]1CN(C)C(=O)Nc1cc(F)ccc1F`?
CSN inh: -1; Myeloid diff 2: inactive; Rpn11 inh: 5; HNF4A DNA FP: 0

Results for O=C(CNC(=O)c1ccc(S(=O)(=O)N2CCCC2)cc1)N/N=C/c1ccccc1Cl ?
TPT1 inhibitor: -3; CSN inh: -4; Myeloid diff 2: inactive; Rpn11 inh: -8; HNF4A DNA FP: 4

Results for CC(O)(c1ccc(F)c(F)c1)c1nc(-c2cccc3cccnc23)cs1 (stereo unspecified) ?
CSN inh: 0; Myeloid diff 2: inactive; Rpn11 inh: -1; HNF4A DNA FP: 1

How did Cc1ccc(C)n1-c1cccc(C(=O)Nc2ccccc2)c1 do in these assays?
TPT1 inhibitor: 38*; CSN inh: 4; Myeloid diff 2: inactive; Rpn11 inh: -4; HNF4A DNA FP: 1; caTPT1 confirm: 40*; RNase T1 counter: 50*

Results for CC(C)(C)C(=O)NC(=S)NNC(=O)c1sc2ccccc2c1Cl ?
TPT1 inhibitor: 27*; CSN inh: -4; Myeloid diff 2: inactive; Rpn11 inh: 4; HNF4A DNA FP: 0; caTPT1 confirm: 0; RNase T1 counter: 1

How did CCOC(=O)c1sc(NCc2ccco2)c(-c2nc3ccccc3s2)c1N do in these assays?
TPT1 inhibitor: 26*; CSN inh: 13; Myeloid diff 2: inactive; Rpn11 inh: 27; HNF4A DNA FP: 14; caTPT1 confirm: 28*; RNase T1 counter: 39*

Results for COC(=O)c1cccc(CSc2nc(-c3ccccc3)c(C#N)c(=O)[nH]2)c1 ?
TPT1 inhibitor: 81*; CSN inh: 1; Myeloid diff 2: inactive; Rpn11 inh: 2; HNF4A DNA FP: 1; caTPT1 confirm: 6; RNase T1 counter: 9

What do the screens show for `O=CNCc1nc2ccccc2n1CCCc1ccccc1`?
TPT1 inhibitor: 5; CSN inh: 0; Myeloid diff 2: inactive; Rpn11 inh: -6; HNF4A DNA FP: 3

How did CN(C)c1ccc(/C=C(\C#N)C(=O)Nc2nc3c(s2)CCN(Cc2ccccc2)C3)cc1 do in these assays?
TPT1 inhibitor: active; CSN inh: 29; Myeloid diff 2: active; HNF4A DNA FP: 66; caTPT1 confirm: 132*; RNase T1 counter: 146*

How did C/C(Cl)=C/CSc1nc2c(c(=O)[nH]c(=O)n2C)n1C(C)C do in these assays?
TPT1 inhibitor: 25*; CSN inh: 1; Myeloid diff 2: inactive; Rpn11 inh: -3; HNF4A DNA FP: 0; caTPT1 confirm: 9; RNase T1 counter: 11

How did [O-][n+]1onc2c1CCc1c-2nn(-c2ccccc2Cl)[n+]1[O-] do in these assays?
TPT1 inhibitor: 0; CSN inh: -6; Rpn11 inh: -6; HNF4A DNA FP: 2

Results for Oc1ccccc1-c1nnc(COc2ccccc2)o1 ?
TPT1 inhibitor: -3; CSN inh: -4; Myeloid diff 2: inactive; Rpn11 inh: -4; HNF4A DNA FP: 6

What do the screens show for `COc1ccc(CCN2Cc3c(cccc3[N+](=O)[O-])C2=O)cc1OC`?
TPT1 inhibitor: 30*; CSN inh: 3; Myeloid diff 2: inactive; Rpn11 inh: -7; HNF4A DNA FP: -2; caTPT1 confirm: 7; RNase T1 counter: 8

Results for O=C1/C(=C/c2c[nH]c3ccccc23)CCC/C1=C\c1c[nH]c2ccccc12 ?
TPT1 inhibitor: 51*; CSN inh: 26; Myeloid diff 2: inconclusive; HNF4A DNA FP: 105; caTPT1 confirm: 147*; RNase T1 counter: 137*

How did O=C(Nc1ccc2c(c1)OCO2)[C@@H]1[C@@H]2C(=O)N(C3CCCCC3)C(=O)[C@@H]2C2c3ccccc3C=CN21 (stereo partly specified) do in these assays?
TPT1 inhibitor: 62*; caTPT1 confirm: 52*; RNase T1 counter: 63*

What do the screens show for `O=C(CCOc1ccccc1)Nc1ccnn1C1CCN(C(=O)CCC(F)(F)F)CC1`?
TPT1 inhibitor: -5; CSN inh: 0; Myeloid diff 2: inactive; Rpn11 inh: 0; HNF4A DNA FP: 0

Results for Cc1ccc(CNc2ccc3c(c2)OCO3)c(C)c1 ?
TPT1 inhibitor: 26*; caTPT1 confirm: 20; RNase T1 counter: 35*

What do the screens show for `CC[C@H](C)/C=C(C)/C=C/C(=O)Cc1cc(O)c(C)c(O)c1C=O`?
TPT1 inhibitor: 34*; CSN inh: 34; Myeloid diff 2: inactive; Rpn11 inh: 39; HNF4A DNA FP: 36; caTPT1 confirm: 31*; RNase T1 counter: 41*

How did Cc1ccc(CNC(=O)CC(C)S(=O)(=O)c2ccc3c(c2)NC(=O)C(C)S3)cc1 (stereo unspecified) do in these assays?
TPT1 inhibitor: 2; CSN inh: 5; Myeloid diff 2: inactive; Rpn11 inh: 9; HNF4A DNA FP: 4

How did O=CNc1ccc(S(=O)(=O)NCc2ccccc2)cc1 do in these assays?
TPT1 inhibitor: -2; CSN inh: -1; Myeloid diff 2: inactive; Rpn11 inh: -8; HNF4A DNA FP: 3

How did CC(C)CC1C(C#N)=C(N)SC(N)=C1C#N do in these assays?
TPT1 inhibitor: 70*; CSN inh: 75; Myeloid diff 2: inactive; HNF4A DNA FP: 107; caTPT1 confirm: 87*; RNase T1 counter: 95*
